Measurements as given in ChEMBL document CHEMBL1124866, “Synthesis and activity of NAcSerAspLysPro analogues on cellular interactions between T-cell and erythrocytes in rosette formation” (1990).
Activity calls are given as the source filed them. The calls are words filed in the database; no cut-off is given here. Square brackets hold non-standard residues; d marks the D form. Peptide text beside a SMILES is read from it. Orn = NCCC[C@H](N)C(=O)O

Key:
Jurkat [1] = test: (§1) Activity on rosetting of jurkat T-cells with SRBC at the concentration of 10e-6 M; type: functional, Homo sapiens
Jurkat [2] = test: Activity on rosetting of jurkat T-cells with SRBC at the concentration of 10e-3 M; type: functional, Homo sapiens
Jurkat [3] = test: Activity on rosetting of jurkat T-cells with SRBC at the concentration of 10e-9 M; type: functional, Homo sapiens
Jurkat [4] = test: Activity on rosetting of jurkat T-cells with SRBC at the concentration of 10e-11 M; Not significant; type: functional, cell-based; settings: Homo sapiens, at 10 pM
Method in brief: (§2)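 Jurkat T lymphoma cells kept in RPMI 1640 with 10% heat-inactivated FCS, washed three times before use; SRBC washed three times. Jurkat cells (2 × 10^6 cells/mL, 2.10⁵ cells) preincubated with peptide in RPMI for 10 min at 4 °C. SRBC (2 × 10^8 cells/mL) added, centrifuged 5 min at 200g, held overnight at 4 °C. Rosettes (three erythrocytes per lymphocyte) counted blind by hemocytometer; three experiments in quadruplicate; % inhibition.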

Jurkat [5] = test: Activity on rosetting of jurkat T-cells with SRBC at the concentration of 10e-7 M; type: functional, Homo sapiens
Jurkat [6] = test: Activity on rosetting of jurkat T-cells with SRBC at the concentration of 10e-5 M; Not significant; type: functional, cell-based; settings: Homo sapiens
Jurkat [7] = test: Activity on rosetting of jurkat T-cells with SRBC at the concentration of 10e-6 M; Not significant; type: functional, cell-based; settings: Homo sapiens
Jurkat [8] = test: Activity on rosetting of jurkat T-cells with SRBC at the concentration of 10e-11 M; type: functional, Homo sapiens
Jurkat [9] = test: (§3) Activity on rosetting of jurkat T-cells with SRBC at the concentration of 10e-5 M; type: functional, Homo sapiens
Jurkat [10] = test: Activity on rosetting of jurkat T-cells with SRBC at the concentration of 10e-8 M; type: functional, Homo sapiens
Jurkat [11] = test: Activity on rosetting of jurkat T-cells with SRBC at the concentration of 10e-4 M; Not significant; type: functional, cell-based; settings: Homo sapiens
Jurkat [12] = test: Activity on rosetting of jurkat T-cells with SRBC at the concentration of 10e-10 M; type: functional, Homo sapiens
Jurkat [13] = test: Activity on rosetting of jurkat T-cells with SRBC at the concentration of 0 M; type: functional, Homo sapiens
Jurkat [14] = test: Activity on rosetting of jurkat T-cells with SRBC at the concentration of 10e-9 M; Not significant; type: functional, cell-based; settings: Homo sapiens, at 0.001 µM; method in brief: as §2
Jurkat [15] = test: Activity on rosetting of jurkat T-cells with SRBC at the concentration of 10e-8 M; Not significant; type: functional, cell-based; settings: Homo sapiens, at 0.01 µM; method in brief: as §2
Jurkat [16] = test: Activity on rosetting of jurkat T-cells with SRBC at the concentration of 10e-3 M; Not significant; type: functional, cell-based; settings: Homo sapiens
Jurkat [17] = test: Activity on rosetting of jurkat T-cells with SRBC at the concentration of 10e-7 M; Not significant; type: functional, cell-based; settings: Homo sapiens, at 0.1 µM; method in brief: as §2
Jurkat [18] = test: Activity on rosetting of jurkat T-cells with SRBC at the concentration of 10e-10 M; Not significant; type: functional, cell-based; settings: Homo sapiens, at 0.0001 µM; method in brief: as §2
Jurkat [19] = test: (§4) Activity on rosetting of jurkat T-cells with SRBC at the concentration of 10e-4 M; type: functional, Homo sapiens
Jurkat [20] = test: as §1; type: functional; settings: Homo sapiens
Jurkat [21] = test: as §3; type: functional; settings: Homo sapiens
Jurkat [22] = test: as §4; type: functional; settings: Homo sapiens

SMILES	No. of rosettes/100 Jurkat T cells (Jurkat [1])	No. of rosettes/100 Jurkat T cells (Jurkat [3])	inhibition (Jurkat [4])	No. of rosettes/100 Jurkat T cells (Jurkat [5])	inhibition (Jurkat [6])	inhibition (Jurkat [7])	No. of rosettes/100 Jurkat T cells (Jurkat [8])	No. of rosettes/100 Jurkat T cells (Jurkat [9])	No. of rosettes/100 Jurkat T cells (Jurkat [10])	inhibition (Jurkat [11])	No. of rosettes/100 Jurkat T cells (Jurkat [12])	No. of rosettes/100 Jurkat T cells (Jurkat [13])	inhibition (Jurkat [14])	inhibition (Jurkat [15])	inhibition (Jurkat [17])	inhibition (Jurkat [18])	No. of rosettes/100 Jurkat T cells (Jurkat [19])	inhibition at 1 µM (Jurkat [20]) [%]	inhibition at 10 µM (Jurkat [21]) [%]	further results
CC(=O)N[C@@H](CO)C(=O)N[C@H](CC(=O)O)C(=O)N[C@@H](CCCCN)C(=O)N1CCC[C@H]1C(=O)O	42	51	inactive	47	inactive	inactive	57	49	47	inactive	43	51	inactive	inactive	inactive	inactive	48			No. of rosettes/100 Jurkat T cells (Jurkat [2]): 48; inhibition (Jurkat [16]): inactive
CC(=O)N[C@@H](C)C(=O)N[C@@H](CC(=O)O)C(=O)N[C@@H](CCCCN)C(=O)N1CCC[C@H]1C(=O)O (Ac-ADKP-OH)	59	64	inactive	59	inactive	inactive	56	57	63	inactive	56	60	inactive	inactive	inactive	inactive	54			
CC(=O)N[C@@H](CO)C(=O)N[C@@H](CC(=O)O)C(=O)N[C@@H](CCCN)C(=O)N1CCC[C@H]1C(=O)O (Ac-SD[Orn]P-OH)	52				inactive	inactive		52		inactive		58					54			
CC(=O)N[C@@H](CO)C(=O)N[C@@H](CCC(=O)O)C(=O)N[C@@H](CCCCN)C(=O)N1CCC[C@H]1C(=O)O (Ac-SEKP-OH)	35	43	inactive	41			45	29	42		46	47	inactive	inactive	inactive	inactive		25	37	
CC(=O)N[C@@H](CO)C(=O)N[C@@H](CC(=O)O)C(=O)O (Ac-Ser-Asp-OH)	46	51	inactive	52			58	39	54		57	56	inactive	inactive	inactive	inactive	39	18	30	inhibition at 100 µM (Jurkat [22]): 30%
NCCCC[C@H](NC(=O)[C@@H](N)CC(=O)O)C(=O)O (H-Asp-Lys-OH)					inactive			56	58	inactive		56		inactive			53			
